One series in a line: hPPB. Type of series: in vitro ADME. The following applies: human.
For series [1], the system named is collagen antibody-induced arthritis. Put plainly: Murine collagen antibody-induced arthritis. The following applies: 100 mg/kg twice daily oral gavage from day 4, day 14. Type of series: in vivo, female B10.RIII mice. The essentials: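 Female B10.RIII mice, 8–10 weeks old, received 2 mg anti-collagen II monoclonal antibody cocktail i.p., then 37.5 μg LPS i.p. 3 days later. From day 4, compounds or vehicle (1% CMC, 0.015% Tween 80, 10 mL/kg) were given by oral gavage twice daily. Each limb was scored visually daily, days 3–14, and group mean computed. Body weight recorded every other day.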

A short description of another series: PAMPA permeability. Type of series: in vitro ADME. (PAMPA measures passive passage across an artificial lipid membrane.)
In series [2] the target is catalytic domain of recombinant human MMP-8 (Homo sapiens, UniProt P22894). As to the kind of experiment: MMP-8 biochemical assay. A digest of the protocol:
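FRET cleavage assay with 2 nM recombinant human MMP-8 catalytic domain and 2 μM quenched FRET peptide substrate. Incubated 30 min at 28 °C/80% humidity; fluorescence read at ex 485/em 535 nm.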

The next series is described as follows: Rat pharmacokinetics. Type of series: in vivo, Sprague Dawley rats. The following applies: Sprague Dawley, plasma. The essentials: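 Sprague Dawley rats (N = 3) were dosed i.v. at 1 mpk in 70% PEG or by oral gavage as a methylcellulose suspension. Serial blood samples were anticoagulated and centrifuged to plasma. Parent compound was quantified in plasma, and PK parameters were calculated by noncompartmental analysis.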

A further series can be described thus: Caco-2 permeability. Type of series: in vitro ADME. The following applies: human, Caco-2, pH 7.4. The essentials: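 Caco-2 cells were seeded at 80,000 cells/cm2 on polycarbonate Transwell filters and grown 21–25 days. Monolayers were pre-equilibrated with HBSS pH 7.4 for 30 min at 37 °C. Dosing solution was 50 mM nominal in HBSS, stirred overnight at room temperature, filtered and added apically (A/B) or basolaterally (B/A). Receiver sampled at 15–150 min, in duplicate. Papp (cm/s) by LC/MS/MS.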
Background: Caco-2 monolayers are a common model of the intestinal barrier.

Series [3] addresses catalytic domain of human MMP13 (Homo sapiens, UniProt P45452). Put plainly: Biochemical MMP-13 FRET assay. Conditions: vs compound 13.

Molecules are shown by their SMILES.

Sequence of catalytic domain of recombinant human MMP-8 (P22894 100-262 limits assumed): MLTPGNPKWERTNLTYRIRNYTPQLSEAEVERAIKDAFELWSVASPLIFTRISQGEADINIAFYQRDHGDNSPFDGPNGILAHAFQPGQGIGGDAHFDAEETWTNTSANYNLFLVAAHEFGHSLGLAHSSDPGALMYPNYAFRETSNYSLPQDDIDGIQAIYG

Consider `Cc1noc(-c2cc3cc(-c4nc(C(=O)NCc5ccncc5)[nH]c4C)ccc3[nH]2)n1` [Compound 17, 4-Methyl-5-[2-(3-methyl-[1,2,4]oxadiazol-5-yl)-1H-indol-5-yl]-1H-imidazole-2-carboxylic Acid (Pyridin-4-ylmethyl)-amide], for which the “hPPB (% bound)” value in the series “hPPB” came to 93 % bound. Further, in series [1], the “overall mean arthritic score vs vehicle control” value was “significantly reduced”. The Papp (commonly the rate of passage across a membrane or cell layer, normalised by area and donor concentration) in “PAMPA permeability” was 29 ×10⁻⁶ cm/s. The IC50 (commonly the point on the concentration scale where inhibition reaches its midpoint) in series [2] came to 3.1 µM. For the same molecule, the half-life (as a rule, the time needed for the level to fall by half in the phase considered) in “Rat pharmacokinetics” is 0.9 h. Besides, in “Caco-2 permeability”, the Papp A→B (in general, how fast a substance crosses the layer from the apical side) at 150 min, 50 mM amounted to 3.5 ×10⁻⁶ cm/s and the Papp B→A – broadly, how fast a substance crosses the layer from the basolateral side – at 150 min, 50 mM turned out to be 9 ×10⁻⁶ cm/s.

Regarding `Cc1noc(-c2cc3cc(-c4[nH]c(C(=O)NCc5ccccc5)nc4C)ccc3[nH]2)n1` [Compound 21, 4-Methyl-5-[2-(3-methyl-[1,2,4]oxadiazol-5-yl)-1H-indol-5-yl]-1H-imidazole-2-carboxylic Acid Benzylamide], the “loss of potency relative to 13” value in series [3] amounted to 10 fold.

As for `CCNC(=O)c1nc(-c2ccc3[nH]c(-c4nc(C)no4)cc3c2)c(C)[nH]1` [Compound 15, 4-Methyl-5-[2-(3-methyl-[1,2,4]oxadiazol-5-yl)-1H-indol-5-yl]-1H-imidazole-2-carboxylic Acid Ethylamide], the half-life in the series “Rat pharmacokinetics” was 1.8 h.

For the origin of these results see publication PMC8319936 (ACS Omega, 2021).
